Screens as filed in PubChem BioAssay.
MrgX1 antag – antagonists of human MrgX1 receptor, primary screen, HEK293 cells, Fluo-4 calcium flux. hit rate 1.3% among 310,000. Mas-related G-protein coupled receptor member X1 (Homo sapiens), Q96LB2. B-score at 10 µM. BAM8-22 antagonism; stronger effect = lower value. AID 588676, 2011;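 active means calcium-response B-score plate-corrected more than 3 library SD below zero, starting fluorescence within 5 deviations, no agonist response on first addition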;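 further: peak minus trough fluorescence over baseline after final BAM8-22 challenge near maximal dose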
Target sequence (Q96LB2 whole entry, looked up): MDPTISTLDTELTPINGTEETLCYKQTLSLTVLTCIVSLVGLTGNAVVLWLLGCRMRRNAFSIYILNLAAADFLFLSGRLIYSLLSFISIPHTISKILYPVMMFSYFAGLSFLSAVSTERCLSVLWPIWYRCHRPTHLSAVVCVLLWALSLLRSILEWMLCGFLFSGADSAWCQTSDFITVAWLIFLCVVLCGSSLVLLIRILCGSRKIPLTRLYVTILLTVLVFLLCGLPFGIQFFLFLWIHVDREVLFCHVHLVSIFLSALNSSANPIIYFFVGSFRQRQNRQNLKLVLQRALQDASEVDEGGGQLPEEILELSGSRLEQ
MrgX1 agonist – agonists of human MrgX1 receptor, primary screen, HEK293 cells, Fluo-4 calcium flux; hit rate 0.44% among 310,000; Mas-related G-protein coupled receptor member X1 (Homo sapiens), Q96LB2; Fluo-4 calcium fluorescence, agonist mode; stronger effect = higher value; B-score at 10 µM;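 active means calcium response B-score plate-corrected fluorescence ratio at least 3 library SD, with starting fluorescence B-score inside 5 SD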
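System – MrgX1-expressing HEK293 cells · Incubation – cells plated overnight, dye loaded 0.5 h 37 °C, 0.5 h room temperature · Technique – kinetic Fluo-4 NW fluorescence of intracellular calcium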
RGS4 act – RGS4 potentiators or activators, primary screen, cell-based, HEK293 M3R inducible RGS4, calcium flux | carbachol calcium flux Fluo4; stronger effect = lower value | B-score at 10 µM | hit rate 0.92% among 310,000;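 active means B-score of the integrated calcium signal more than 4 SD below the library mean, with starting fluorescence not abnormally high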;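 further: negative B-score means reduced calcium response which marks RGS4 activation or potentiation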
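Test system: HEK293 cells with stable M3R and inducible RGS4; also added: carbachol at ECmax as muscarinic agonist stimulus; schedule: dye loading 30 min 37 °C, buffer rest 30 min RT; technique: kinetic calcium fluorescence imaging with Fluo4-AM dye, 2 µM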
RGS4 block – RGS4 inhibitors, primary screen, cell-based, HEK293 M3R inducible RGS4, calcium flux. Regulator of G-protein signaling 4 (Homo sapiens), P49798. B-score at 10 µM. hit rate 0.45% among 310,000. AID 463165, 2010. Fluo-4 calcium flux; stronger effect = higher value; triggered by carbachol at its EC20;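 active means B-score, a plate-corrected calcium signal, over three deviations above library mean, with baseline fluorescence within five deviations of library mean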;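 further: RGS4 expression induced by doxycycline in cells with stable M3 receptor; B-score is computed from the integrated fluorescence ratio over baseline after carbachol; higher B-score means a larger calcium signal and so more RGS4 inhibition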
Target sequence (P49798 whole entry, looked up): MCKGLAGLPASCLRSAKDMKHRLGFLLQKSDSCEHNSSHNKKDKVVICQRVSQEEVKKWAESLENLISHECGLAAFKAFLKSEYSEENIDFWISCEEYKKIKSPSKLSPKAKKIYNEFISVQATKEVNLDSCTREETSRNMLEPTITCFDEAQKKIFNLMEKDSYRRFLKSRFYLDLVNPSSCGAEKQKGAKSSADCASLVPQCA
MrgX1 allo act – positive allosteric modulators of MrgX1, primary screen, HEK293 cells, Fluo-4 calcium flux; FDSS; stronger effect = higher value; B-score at 10 µM; hit rate 0.63% among 310,000;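 active means plate-corrected calcium response at least 3 library SD above typical, normal starting fluorescence, not activating the receptor alone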;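 further: compound read alongside a low EC10 to EC30 dose of BAM8-22 agonist; peak minus trough fluorescence over baseline measured at the second addition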
MrgX1 antag conf – MrgX1 receptor antagonists, duplicate retest, confirmation, HEK293 cells, Fluo-4 calcium flux; hit rate 19% among 2,300; BAM8-22 calcium flux; stronger effect = lower value; remaining BAM8-22 calcium response % of control (stronger effect = lower value), % at 10 µM; shares compounds with MrgX1 antag;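 active means remaining agonist calcium response no higher than 100% minus 3 SD of agonist-only control wells, with starting fluorescence near control levels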;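 further: agonist BAM8-22 given at a near maximal EC90 to ECmax level; peak minus minimum fluorescence divided by baseline after agonist addition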
HEK293 Ca flux – nonspecific calcium signal in parental HEK293, confirmation, counter-screen for MrgX1 antagonist project, parental HEK293 cells, Fluo-4 calcium flux; shares compounds with MrgX1 antag; Fluo-4 calcium fluorescence, FDSS; fluorescence ratio F(max-min)/F0 at 10 µM; hit rate 2% among 4,000;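 active means duplicate-averaged calcium fluorescence ratio at least three times the standard deviation of buffer wells, a nonspecific response in parental cells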
HEK293 Ca counter – calcium response in parental HEK293 cells, primary screen, counter-screen for MrgX1 allosteric activator project, cell-based, Fluo-4 calcium flux, duplicate; fluorescence ratio F(max-min)/F0 at 10 µM; shares compounds with MrgX1 antag; hit rate 0.4% among 4,000; AID 624114, 2012; Fluo-4 fluorescence ratio; stronger effect = higher value;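 active means calcium fluorescence ratio, averaged over duplicates, at least 3 SD of the buffer-well ratio, meaning a nonspecific response in receptor-free cells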;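 further: untransfected parental HEK293 lacking MrgX1 used as counterscreen for MrgX1 allosteric activators; fluorescence change taken during the second addition on a kinetic imager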
HEK293 Ca cntr2 – calcium response in parental HEK293 cells, primary screen, counter-screen for MrgX1 agonist project, cell-based, Fluo-4 calcium flux, duplicate, agonist mode | shares compounds with MrgX1 antag | Fluo-4 calcium fluorescence (FDSS); stronger effect = higher value | fluorescence ratio F(max-min)/F0 at 10 µM | hit rate 8.7% among 4,000 | AID 624115, 2012;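 active means calcium fluorescence ratio at least three times the spread of buffer wells, meaning a non-specific response in parental cells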
An asterisk follows results filed as active; i = inactive; . = no result given. Hits are enriched below; roughly 3.5% of the tested compounds scored in any of these assays.

SMILES | MrgX1 antag | MrgX1 agonist | RGS4 act | RGS4 block | MrgX1 allo act | MrgX1 antag conf | HEK293 Ca flux | HEK293 Ca counter | HEK293 Ca cntr2
Cc1cc2nc(C(C)(C)C)cc(N)n2n1 | i | i | i | i | i | . | . | . | .
CCCNC(=O)c1cccc(NC(=O)C(C)C)c1 | -7.27* | i | i | i | i | i | i | i | 47.8*
CCOC(=O)N/C(N)=N/c1nc2ccccc2s1 | -7.65* | i | i | i | i | i | i | i | i
CC(=O)CCc1oc2ccc(C)cc2c1-c1ccc(C)o1 | i | i | i | i | i | . | . | . | .
CCc1ccc(NC(=O)CSc2nnc(CNC(=O)c3cccs3)o2)cc1 | i | i | i | i | i | . | . | . | .
CCC(C)c1ccc(OCC(=O)O)cc1 (stereo unspecified) | -6.89* | i | i | i | i | i | i | i | i
O=C(CSc1ccccn1)Nc1nc2ccccc2s1 | -7.59* | i | i | i | i | 85.2%* | i | i | i
OC(COCc1ccccc1F)CN1CCCCC1 (stereo unspecified) | i | i | i | i | i | . | . | . | .
CC(C)c1ccccc1NC(=O)COC(=O)Cc1c[nH]c2ccccc12 | -18.6* | i | i | i | i | i | i | i | i
Cc1cccc(C(=O)Nc2scc(CC(C)C)c2C(=O)O)c1 | i | i | i | i | i | . | . | . | .
O=S(=O)(Nc1ccc2cn[nH]c2c1)c1ccc(Cl)s1 | i | i | i | i | i | . | . | . | .
Cc1ccc(C)c(NC(=O)CS(=O)(=O)c2cn(C)c3ccccc23)c1 | -12.7* | i | i | i | i | i | i | i | i
Nc1ccc2c3c(cccc13)CC2 | -7.46* | i | i | i | i | 84.6%* | i | i | i
O=C(NCC1CC1(Cl)Cl)Nc1ccc(Cl)c(Cl)c1 (stereo unspecified) | -5.51* | i | i | i | i | i | i | i | i
O=C(CN1CCN(Cc2ccccc2)CC1)Nc1ccc(Br)cc1 | i | i | i | i | i | . | . | . | .
CCN1CCN(C(=S)Nc2ccc3nc(N4CCN(CC)CC4)cc(C)c3c2)CC1 | -4.95* | i | i | i | i | i | i | i | i
CCC(C(=O)NCc1ccc(C)o1)n1nc(C)c2c(C)n(-c3ccccc3)nc2c1=O (stereo unspecified) | i | i | i | i | i | . | . | . | .
Cc1cc(NC(=O)CSc2nccn2-c2cccc(Cl)c2)no1 | i | i | i | i | i | . | . | . | .
Cc1nn(C)c(Cl)c1CN1CCN(C2CCCC2)C(CCO)C1 (stereo unspecified) | -10.5* | i | i | i | i | i | i | i | i
Cc1cnc(C(=O)OCC(=O)N2CCN(S(=O)(=O)c3ccc(Cl)cc3)CC2)cn1 | i | i | i | i | i | . | . | . | .
